Results on 60 compounds are retold here after ChEMBL document CHEMBL1144837, “Antimitotic and antiproliferative activities of chalcones: forward structure-activity relationship” (J Med Chem, 2008).

Assay [1] has as its system K562. The assay is described as follows: Cell cycle arrest in human K562 cells assessed as accumulation at G2/M phase at 10 uM after 24 hrs by flow cytometry. The format is functional. The method in brief:
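K562 cells exposed 24 h at 10 µM, then stained with propidium iodide at 4 °C overnight and analysed by flow cytometry. After doublets and aggregates were excluded on an FL2-area/FL2-width plot, cells were assigned to G0/G1, S and G2/M, and the G2/M fraction was scored.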

In another assay the test system is MCF7. The assay is described as follows: Cytotoxicity against human MCF7 cells after 24 hrs by MTT assay. The format is functional, cell-based. Particulars: MCF7, 24 h. The method in brief: (§1)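 MTT viability assay: exponentially growing cells were seeded at 3 × 10^3 cells/well and held 24 h before drug addition. Formazan was dissolved in isopropanol and read by absorbance relative to untreated wells. IC50 is the concentration giving 50% growth loss against a control-cell standard curve after 24 h incubation. Run in triplicate, at least three separate experiments.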

A further assay has as its system N2a. The assay is described as follows: Cytotoxicity against mouse N2A cells after 24 hrs by MTT assay. The assay is classed as functional, cell-based. The method in brief: as §1
Another assay concerns NIH3T3. The assay is described as follows: Cytotoxicity against mouse NIH3T3 cells after 24 hrs by MTT assay. The assay is classed as functional, cell-based. Particulars: NIH3T3, 24 h. The essentials: as §1
The subject of another assay is SW48. The assay is described as follows: Cytotoxicity against human SW48 cells after 24 hrs by MTT assay. The format is functional, cell-based. Particulars: SW48, 24 h. The method in brief: as §1
The nature of assay [2]: Cytotoxicity against human HNO150 cells after 24 hrs by MTT assay. The format is functional, cell-based. Particulars: HNO150, 24 h. The essentials:
as §1

The subject of the next assay is HCT-116. The assay is described as follows: Cytotoxicity against human HCT116 cells after 24 hrs by MTT assay. The format is functional, cell-based. Particulars: HCT-116, 24 h. The method in brief: as §1
The nature of assay [3]: Cytotoxicity against human Messa cells after 24 hrs by MTT assay. The assay is classed as functional, cell-based. Particulars: MES-SA. The method in brief: as §1
The test system of the next assay is CCRF-CEM. The assay is described as follows: Cytotoxicity against human CEM cells after 24 hrs by MTT assay. The assay is classed as functional, cell-based. The essentials:
as §1

The subject of assay [4] is K562. The assay is described as follows: Cytotoxicity against human K562 cells after 24 hrs by MTT assay. The assay is classed as functional, cell-based. Particulars: K562, 24 h. The essentials: as §1
The next assay has as its system RL. The assay is described as follows: Cytotoxicity against human RL cells after 24 hrs by MTT assay. The assay is classed as functional, cell-based. The method in brief:
as §1

The test system of a further assay is L1210. The assay is described as follows: Cytotoxicity against mouse L1210 cells after 24 hrs by MTT assay. The assay is classed as functional, cell-based. Particulars: L1210, 24 h. The method in brief: as §1

As to `COc1ccc(/C=C/C(=O)c2ccc(OC)cc2OC)c(OC)c1`, the Activity in the assay on K562 [1] turned out to be 25%.

Consider `O=C(/C=C/c1c(Cl)cccc1Cl)c1ccccc1`, for which the Activity in the assay with K562 [1] is on record as 28%.

Take `COc1ccc(C(=O)/C=C/c2ccccc2Cl)c(OC)c1`: in the assay on K562 [1], the Activity came to 42%.

Consider `COc1cc(O)c(C(=O)/C=C/c2ccccc2Cl)c(OC)c1`, for which, in the assay with K562 [1], the Activity is listed as 43%.

Take `COc1cc(O)c(C(=O)/C=C/c2ccccc2OC)c(OC)c1`: the Activity in the assay on K562 [1] was 41%.

Take `CCOc1cc(OCC)c(/C=C/C(=O)c2c(OCC)cc(OCC)cc2OCC)c(OCC)c1`: the Activity with K562 [1] is recorded as 18%.

With `COc1ccc(C(=O)/C=C/c2cc(OC)c(OC)cc2OC)c(O)c1`, the Activity in the assay with K562 [1] is 15%.

As to `COc1ccc(C(=O)/C=C/c2c(Cl)cccc2OC)c(O)c1`, the Activity in the assay with K562 [1] was determined as 45%.

For the compound `COc1ccc(/C=C/C(=O)c2c(OC)cccc2OC)c(OC)c1`, in the assay on K562 [1], the Activity came out at 22%.

`CCOc1cccc(OCC)c1C(=O)/C=C/c1c(OC)cc(OC)cc1OC`: the Activity in the assay with K562 [1] turned out to be 10%.

Regarding `COc1cccc(OC)c1C(=O)/C=C/c1c(C)cc(C)cc1C`, the Activity in the assay with K562 [1] is given as 23%.

With `COc1cccc(OC)c1C(=O)/C=C/c1c(OC)c(F)c(OC)c(F)c1OC`, the Activity in the assay with K562 [1] is listed as 46%.

For `COc1cccc(OC)c1C(=O)/C=C/c1cccc(F)c1`, the Activity in the assay with K562 [1] is listed as 27%.

For the compound `COc1cccc(OC)c1C(=O)/C=C/c1cccc(Cl)c1`, the Activity in the assay on K562 [1] is 19%.

In the case of `COc1ccc(C(=O)/C=C/c2c(OC)cc(OC)cc2OC)c(O)c1`, the Activity in the assay with K562 [1] was 19%.

On to `COc1cccc(/C=C/C(=O)c2c(OC)cccc2OC)c1`, for which, in the assay on K562 [1], the Activity is 29%.

As to `COc1cc(O)c(C(=O)/C=C/c2c(Cl)cccc2Cl)c(OC)c1`, the Activity in the assay on K562 [1] amounted to 26%.

For the compound `COc1cc(OC)c(C(=O)/C=C/c2c(OC)cccc2OC)c(OC)c1`, the Activity in the assay with K562 [1] amounted to 64%.

`COc1ccc(/C=C/C(=O)c2c(OC)cc(OC)cc2OC)c(OC)c1`: the Activity with K562 [1] stood at 15%.

For `COc1ccc(C(=O)/C=C/c2cccc(F)c2)c(OC)c1`, the Activity in the assay on K562 [1] turned out to be 32%.

`COc1cc(OC)c(/C=C/C(=O)c2c(OC)cccc2OC)c(OC)c1`: in the assay with K562 [1], the Activity is 84%. For the same compound, the IC50 with MCF7 came to 60 µM; in the assay with N2a, 2.2 µM; with NIH3T3, 30 µM; in the assay on SW48 it was 0.25 µM; in [2], 1.3 µM; in the assay with HCT-116, 0.45 µM. Besides, the half-inhibitory concentration (IC50) came out at 1 µM in assay [3]; 0.65 µM in the assay on CCRF-CEM; 50 µM in the assay with K562 [4]; 0.8 µM in the assay on RL; 7 µM in the assay with L1210.

Regarding `COc1cccc(OC)c1C(=O)/C=C/c1c(Cl)cccc1Cl`, the Activity in the assay with K562 [1] was 39%.

Turning to `COc1ccc(C(=O)/C=C/c2cccc(F)c2)c(O)c1`, in the assay with K562 [1], the Activity is recorded as 40%.

Regarding `COc1cccc(OC)c1C(=O)/C=C/c1ccc(C(F)(F)F)cc1`, the Activity in the assay with K562 [1] came to 23%.

Consider `COc1cccc(OC)c1C(=O)/C=C/c1ccccc1Cl`, for which the Activity with K562 [1] is recorded as 23%.

Consider `COc1cccc(/C=C/C(=O)c2ccc(OC)cc2O)c1`, for which the Activity in the assay on K562 [1] is reported as 26%.

In the case of `COc1ccc(C(=O)/C=C/c2cc(OC)ccc2OC)c(O)c1`, the Activity in the assay on K562 [1] is recorded as 32%.

Turning to `COc1ccc(C(=O)/C=C/c2ccc(OC)cc2OC)c(O)c1`, the Activity with K562 [1] is given as 18%.

For the compound `COc1cc(O)c(C(=O)/C=C/c2cccc(F)c2)c(OC)c1`, in the assay with K562 [1], the Activity amounted to 48%.

`COc1cc(O)c(C(=O)/C=C/c2c(OC)cccc2OC)c(OC)c1`: the Activity in the assay on K562 [1] amounted to 12%.

With `COc1cccc(OC)c1/C=C/C(=O)c1c(OC)cccc1OC`, the Activity with K562 [1] came out at 78%. Further, the IC50 in the assay on MCF7 was 75 µM; in the assay with N2a, 55 µM; with NIH3T3, 60 µM; in the assay with SW48, 10 µM; in assay [2], 62 µM; in the assay with HCT-116 it was 9 µM. The IC50 in assay [3] came to 10 µM; with CCRF-CEM it was 6 µM; with K562 [4], 80 µM; in the assay with RL, 40 µM; in the assay on L1210, 34 µM.

In the case of `COc1ccc(C(=O)/C=C/c2cccc(OC)c2OC)c(O)c1`, the Activity with K562 [1] was 22%.

For the compound `COc1ccc(C(=O)/C=C/c2cc(OC)c(OC)c(OC)c2)c(O)c1`, in the assay with K562 [1], the Activity is 20%.

On to `COc1cc(OC)c(/C=C/C(=O)c2c(OC)cc(N)cc2OC)c(OC)c1`, for which the Activity in the assay with K562 [1] came to 74%.

On to `COc1cccc(OC)c1/C=C/C(=O)c1ccccc1`, for which the Activity in the assay with K562 [1] is 34%.

Take `COc1ccc(C(=O)/C=C/c2ccc(OC)c(OC)c2)c(O)c1`: in the assay on K562 [1], the Activity is reported as 18%.

Consider `COc1cc(/C=C/C(=O)c2c(OC)cccc2OC)cc(OC)c1OC`, for which the Activity in the assay on K562 [1] is 25%.

Turning to `COc1ccc(/C=C/C(=O)c2c(OC)cccc2OC)c(OC)c1OC`, the Activity with K562 [1] was determined as 19%.

As for `COc1cc(OC)c(OC)cc1/C=C/C(=O)c1c(OC)cccc1OC`, the Activity in the assay on K562 [1] came out at 49%.

As to `COc1ccc(C(=O)/C=C/c2c(OC)cccc2OC)c(O)c1`, the Activity in the assay on K562 [1] is given as 18%.

As to `COc1cccc(OC)c1C(=O)/C=C/c1ccccc1`, the Activity in the assay with K562 [1] is listed as 45%.

With `COc1cc(/C=C/C(=O)c2c(O)cc(OC)cc2OC)cc(OC)c1`, the Activity with K562 [1] was 11%.

For `COc1ccc(C(=O)/C=C/c2ccccc2Cl)c(O)c1`, the Activity in the assay with K562 [1] worked out at 67%.

For `COc1ccc(C(=O)/C=C/c2ccc(OC)c(OC)c2OC)c(O)c1`, the Activity in the assay on K562 [1] turned out to be 20%.

For `CCOc1ccc(/C=C/C(=O)c2c(OCC)cccc2OCC)c(OCC)c1`, the Activity in the assay with K562 [1] is on record as 11%.

In the case of `COc1ccc(C(=O)/C=C/c2c(F)cccc2Cl)c(O)c1`, the Activity with K562 [1] was 19%.

On to `COc1cccc(/C=C/C(=O)c2c(O)cc(OC)cc2OC)c1`, for which the Activity in the assay on K562 [1] turned out to be 52%.

Turning to `COc1ccc(C(=O)/C=C/c2ccc(Cl)cc2)c(O)c1`, the Activity in the assay on K562 [1] was found to be 10%.

Take `COc1cc(O)c(C(=O)/C=C/c2ccc3c(c2)OCO3)c(OC)c1`: the Activity in the assay on K562 [1] came out at 13%.

Take `CCOc1cc(OCC)c(/C=C/C(=O)c2c(OC)cccc2OC)c(OCC)c1`: the Activity in the assay on K562 [1] is reported as 12%.

Take `COc1cccc(OC)c1C(=O)/C=C/c1ccccc1F`: the Activity in the assay on K562 [1] is 38%.

With `COc1cc(/C=C/C(=O)c2ccc(OC)cc2O)cc(OC)c1`, in the assay with K562 [1], the Activity was 40%.

In the case of `CCOc1cccc(OCC)c1C(=O)/C=C/c1c(OC)cccc1OC`, in the assay with K562 [1], the Activity came to 14%.

In the case of `COc1cc(OC)c(/C=C/C(=O)c2c(OC)cc(OC)cc2OC)c(OC)c1`, in the assay on K562 [1], the Activity is 86%. Also, the concentration for half-maximal inhibition (IC50) with MCF7 came out at 52 µM; with N2a it was 4 µM; in the assay on NIH3T3, 30 µM; in the assay on SW48 it was 0.8 µM; in assay [2], 10 µM; in the assay with HCT-116, 1 µM. Moreover, the IC50 in assay [3] was 2.2 µM; in the assay with CCRF-CEM, 1.9 µM; with K562 [4], 50 µM; in the assay on RL, 0.9 µM; with L1210 it was 8.5 µM.

For the compound `COc1ccccc1/C=C/C(=O)c1c(OC)cccc1OC`, in the assay on K562 [1], the Activity was found to be 18%.

For `COc1cc(OC)c(/C=C/C(=O)c2ccc(Cl)c(Cl)c2)c(OC)c1`, the Activity in the assay on K562 [1] was 30%.

`COc1ccc(C(=O)/C=C/c2c(OC)cc(OC)cc2OC)c(OC)c1` (stereo in doubt; 3): the Activity in the assay on K562 [1] is 86%.

`COc1ccc(C(=O)/C=C/c2c(OC)cc(OC)cc2OC)c(OC)c1` (stereo in doubt; 52): the Activity in the assay with K562 [1] is reported as 72%.

Consider `COc1cc(O)c(C(=O)/C=C/c2ccccc2)c(OC)c1` [FLAVOKAWAIN B], for which the Activity in the assay on K562 [1] is reported as 28%.

As for `CC[C@]1(O)C[C@H]2CN(CCc3c([nH]c4ccccc34)[C@@](C(=O)OC)(c3cc4c(cc3OC)N(C=O)[C@H]3[C@@](O)(C(=O)OC)[C@H](OC(C)=O)[C@]5(CC)C=CCN6CC[C@]43[C@@H]65)C2)C1` [VINCRISTINE], in the assay with K562 [1], the Activity is recorded as 72%.
